Source: PubChem
CSN deneddyl inh: CSN deneddylation inhibition; hit rate 0.38% among 360,000; inhibition, % at 12.5 µM; Purified CSN, SCF-Nedd8-OG deneddylation, fluorescence polarization;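 active means pattern-corrected inhibition above about 35%, with an unprinted fluorescence ratio check between 0.5 and 1.5, limit read from the data, passing the limit was not always enough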
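Assay system: purified human Csn5 enzyme expressed in HEK293T cells; measure: % inhibition; also added: SCFSkp2-Nedd8OG substrate at 10 nM final; technique: fluorescence polarization; times: reaction 90 min, room temperature; medium: Tris buffer pH 7.5, NaCl, DTT, Tween-20, trehalose, ovalbumin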
Rev-erbA mod: modulates human Rev-erb alpha binding to DNA. P20393. Rev-erbα–FITC-DNA binding, fluorescence polarization, 90 min. activity, % at 10 µM. hit rate 0.79% among 370,000. AID 1259318;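 active means activity above about 14%, limit read from the data; passing the limit was not always enough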
Target sequence (P20393 whole entry, looked up): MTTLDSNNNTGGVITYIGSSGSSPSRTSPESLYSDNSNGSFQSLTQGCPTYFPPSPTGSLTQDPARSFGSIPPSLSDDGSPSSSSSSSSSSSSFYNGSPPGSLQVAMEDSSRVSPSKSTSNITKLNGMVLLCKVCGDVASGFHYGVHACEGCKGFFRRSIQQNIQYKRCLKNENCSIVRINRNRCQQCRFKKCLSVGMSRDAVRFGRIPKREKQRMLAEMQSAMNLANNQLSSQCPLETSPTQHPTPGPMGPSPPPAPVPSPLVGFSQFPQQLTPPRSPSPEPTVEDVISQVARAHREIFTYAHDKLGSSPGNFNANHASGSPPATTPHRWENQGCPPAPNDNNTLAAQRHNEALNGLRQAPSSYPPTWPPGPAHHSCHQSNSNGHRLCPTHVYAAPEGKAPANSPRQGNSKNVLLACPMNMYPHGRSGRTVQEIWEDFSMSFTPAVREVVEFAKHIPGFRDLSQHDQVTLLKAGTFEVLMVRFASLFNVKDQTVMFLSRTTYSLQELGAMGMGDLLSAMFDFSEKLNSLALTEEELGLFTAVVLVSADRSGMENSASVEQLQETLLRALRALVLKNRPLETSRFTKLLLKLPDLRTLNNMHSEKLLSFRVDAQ
HNF4A DNA FP: change in binding of human HNF4 alpha to DNA; P41235; HNF4a-FITC DNA binding, fluorescence polarization, 1 h; activity change, % at 10 µM; hit rate 0.3% among 360,000; AID 1224865; in the data active means activity change above about 30%, passing the limit was not always enough
TPT1 inh: blocks Candida albicans tRNA 2'-phosphotransferase; recombinant caTPT1, FP RNA substrate dephosphorylation; inhibition, % at 5 µM; hit rate 0.81% among 300,000; AID 1962;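 active means inhibition above the mean of all tested compounds plus 3 SD, set per screening campaign, cut at about 24% in these data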
NR1D1 mod conf: confirmation of modulators of human Rev-erb alpha DNA binding | shares compounds with Rev-erbA mod | Rev-erb alpha FITC-DNA binding, fluorescence polarization, 90 min | activation, % at 25 µM | hit rate 61% among 3,000 | AID 1259319;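 active means activation at or above a set limit, or at least 3 SD above the negative control mean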
RORg DNA counter: RORgamma DNA-binding activity, dose-response counter-screen | shares compounds with Rev-erbA mod | AID 1259320 | hit rate 8% among 910 | purified RORgamma protein-FITC-DNA binding, fluorescence polarization | IC50, µM;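 active means Compounds whose fitted half-maximal concentration for disrupting protein-DNA binding is below 10 micromolar; the record names Rev-erb in its text, so the target is in doubt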
Hits are given with their value; ! = repeats disagree. Sampled rows, rich in hits. Any-hit rate of the full collection: about 1.7%.

Results for COc1ccccc1C=C(C(=O)c1ccccc1)c1ccccc1 ?
CSN deneddyl inh: inactive; Rev-erbA mod: 18; HNF4A DNA FP: inactive; NR1D1 mod conf: inactive

How did CC(C)CNC(=O)C1(C)CCCCCN1Cc1ccccc1-c1ccccc1 (centres undefined) do in these assays?
CSN deneddyl inh: inactive; Rev-erbA mod: 20.4; HNF4A DNA FP: inactive; NR1D1 mod conf: inactive

What do the screens show for `CC1=NN(c2ccccc2)C(c2ccco2)C1` (centres undefined)?
CSN deneddyl inh: inactive; Rev-erbA mod: inactive; HNF4A DNA FP: inactive

Results for COC(=O)c1cccc(Cn2ccc3ccc(-c4ccc5ccn(C(=O)c6ccccc6OC)c5c4)cc32)c1 ?
Rev-erbA mod: 34; NR1D1 mod conf: 58; RORg DNA counter: inactive

How did Cc1c(C(=O)Nc2ccncc2)sc2nc(-c3ccc(F)cc3)cn12 do in these assays?
CSN deneddyl inh: inactive; Rev-erbA mod: 39; HNF4A DNA FP: inactive; TPT1 inh: inactive; NR1D1 mod conf: 38; RORg DNA counter: inactive

Results for CCc1cc2cc(C)c(C)cc2nc1SCC(=O)Nc1cc(C)on1 ?
CSN deneddyl inh: inactive; Rev-erbA mod: 36; HNF4A DNA FP: inactive; TPT1 inh: inactive; NR1D1 mod conf: inactive

How did Cc1cc(/C=C2\C(=N)N3N=C(c4ccco4)SC3=NC2=O)c(C)n1Cc1ccccc1 do in these assays?
CSN deneddyl inh: inactive; Rev-erbA mod: inactive; HNF4A DNA FP: inactive; TPT1 inh: inactive

Results for COc1cc(OC)cc(C(=O)OCc2cc3ccccc3[nH]c2=O)c1 ?
CSN deneddyl inh: inactive; Rev-erbA mod: 56.9; HNF4A DNA FP: inactive; TPT1 inh: inactive; NR1D1 mod conf: 50.3; RORg DNA counter: inactive

What do the screens show for `COCCNc1nc2sc3c(c2c(=O)n1Cc1ccco1)CCCCC3`?
Rev-erbA mod: 48.7; TPT1 inh: inactive; NR1D1 mod conf: 23.3

What do the screens show for `N#CC1=C(N)Oc2cc(O)c(C=Nc3ccccc3)cc2C1c1ccccc1` (centres undefined)?
CSN deneddyl inh: inactive; Rev-erbA mod: inactive; HNF4A DNA FP: inactive; TPT1 inh: inactive

How did CCOC(=O)c1nn(-c2ccc(Cl)cc2)c2nc(-c3ccc(C)cc3)c(C#N)c(=O)n12 do in these assays?
CSN deneddyl inh: inactive; Rev-erbA mod: 36; HNF4A DNA FP: inactive; TPT1 inh: inactive; NR1D1 mod conf: 37; RORg DNA counter: inactive

What do the screens show for `COc1ccc(NC(=O)CCCn2cc([N+](=O)[O-])cn2)cc1`?
CSN deneddyl inh: inactive; Rev-erbA mod: 25.7; HNF4A DNA FP: inactive; TPT1 inh: inactive; NR1D1 mod conf: inactive

Results for COc1ccc2cc([C@H](C)CO)ccc2c1 ?
Rev-erbA mod: inactive

How did O=C(CSC1=Nc2ccccc2C2CC=NN12)Nc1ccc(F)c(F)c1F (centres undefined) do in these assays?
CSN deneddyl inh: inactive; Rev-erbA mod: 18.4; HNF4A DNA FP: inactive; NR1D1 mod conf: inactive

Results for O=C1NC(=S)NC1=Cc1ccc(O)cc1 ?
CSN deneddyl inh: inactive; Rev-erbA mod: inactive; HNF4A DNA FP: inactive

Results for CC1CCN(S(=O)(=O)c2ccc3c(c2)c(=O)c(C(=O)NCc2cccs2)cn3C)CC1 ?
CSN deneddyl inh: inactive; Rev-erbA mod: 29.4; HNF4A DNA FP: inactive; TPT1 inh: inactive; NR1D1 mod conf: inactive

What do the screens show for `CCOC(=O)c1c(NC(=O)C2Cc3ccccc3C(=O)O2)sc2c1CCCC2` (centres undefined)?
CSN deneddyl inh: inactive; Rev-erbA mod: 35; HNF4A DNA FP: inactive; TPT1 inh: inactive; NR1D1 mod conf: 14

How did Cc1nn(CC(=O)c2ccccc2Cl)c(C)c1[N+](=O)[O-] do in these assays?
CSN deneddyl inh: inactive; Rev-erbA mod: inactive; HNF4A DNA FP: inactive; TPT1 inh: inactive

What do the screens show for `Cc1coc2cc3oc(=O)c(Cc4ccccc4)c(C)c3cc12`?
CSN deneddyl inh: inactive; Rev-erbA mod: 32.1; HNF4A DNA FP: inactive; TPT1 inh: inactive; NR1D1 mod conf: 42.6; RORg DNA counter: inactive

How did COc1ccccc1C(=O)Nc1nc(-c2ccc(S(=O)(=O)N3CCOCC3)cc2)cs1 do in these assays?
CSN deneddyl inh: inactive; Rev-erbA mod: 42.8; HNF4A DNA FP: inactive; TPT1 inh: inactive; NR1D1 mod conf: 29.5

How did Cc1cc2c(s1)c1cnn(Cc3ccccc3F)c(=O)c1n2C do in these assays?
CSN deneddyl inh: inactive; Rev-erbA mod: 32.7; HNF4A DNA FP: inactive; TPT1 inh: inactive; NR1D1 mod conf: 18.4

How did O=C(NCCOc1ccccc1)c1ccc2c(c1)S(=O)(=O)c1cc(Cl)ccc1C2=O do in these assays?
CSN deneddyl inh: inactive; Rev-erbA mod: 23; HNF4A DNA FP: inactive; NR1D1 mod conf: inactive

How did Cc1ccccc1/C=C1\SC(=S)N(/N=C/c2cc([N+](=O)[O-])ccc2O)C1=O do in these assays?
CSN deneddyl inh: inactive; Rev-erbA mod: 21.6; HNF4A DNA FP: inactive; TPT1 inh: inactive; NR1D1 mod conf: inactive

How did COC(=O)/C=C/c1ccc2c(c1)OCO2 do in these assays?
CSN deneddyl inh: inactive; Rev-erbA mod: inactive; HNF4A DNA FP: inactive; TPT1 inh: inactive

What do the screens show for `Cc1cccc(OC[C@@H](O)CN2CCC(C(O)(c3ccccc3)c3ccccc3)CC2)c1`?
Rev-erbA mod: inactive

Results for Cc1ccccc1OCC(=O)Nc1ccccc1N1CCCCC1 ?
CSN deneddyl inh: inactive; Rev-erbA mod: 16.7; HNF4A DNA FP: inactive; TPT1 inh: inactive; NR1D1 mod conf: inactive

What do the screens show for `CCCCn1c(=O)[nH]c(=O)c2c1nc(-c1cc(Cl)c(OC)c(OC)c1)n2C`?
CSN deneddyl inh: inactive; Rev-erbA mod: 15.0; HNF4A DNA FP: inactive; TPT1 inh: inactive; NR1D1 mod conf: inactive

Results for O=[N+]([O-])c1ccc2c(c1)-c1ccccc1C2=NO ?
CSN deneddyl inh: inactive; Rev-erbA mod: inactive; HNF4A DNA FP: inactive

What do the screens show for `Cc1[nH]nc2c1C(CC(C)C)C(C#N)=C(N)O2` (centres undefined)?
CSN deneddyl inh: inactive; Rev-erbA mod: inactive; HNF4A DNA FP: inactive; TPT1 inh: inactive

How did Cc1cc(C)nc(N/N=C/C2=C(N3CCOCC3)C(=C\c3ccc(Cl)cc3)/CC2)n1 do in these assays?
CSN deneddyl inh: inactive; Rev-erbA mod: inactive; HNF4A DNA FP: inactive; TPT1 inh: inactive

What do the screens show for `COc1ccc(CN2CCCC(CO)(Cc3ccc(F)cc3)C2)cc1C` (centres undefined)?
CSN deneddyl inh: inactive; Rev-erbA mod: 12.6; HNF4A DNA FP: inactive; TPT1 inh: inactive; NR1D1 mod conf: inactive

Results for CCC1CCc2c(sc(NC(=O)c3cccnc3)c2C(N)=O)C1 (centres undefined) ?
CSN deneddyl inh: inactive; Rev-erbA mod: 26.7; HNF4A DNA FP: inactive; TPT1 inh: inactive; NR1D1 mod conf: inactive

Results for CNc1nc(-c2c[nH]c3ccccc23)cs1 ?
CSN deneddyl inh: inactive; Rev-erbA mod: inactive; HNF4A DNA FP: inactive; TPT1 inh: inactive

How did CCc1ccc(/C(C)=N/NC(=O)CNC(=O)/C=C/c2ccccc2OC)cc1 do in these assays?
CSN deneddyl inh: inactive; Rev-erbA mod: inactive; HNF4A DNA FP: inactive; TPT1 inh: inactive

Results for CCc1cc2ccccc2nc1SCC(=O)Nc1cc(C)on1 ?
CSN deneddyl inh: inactive; Rev-erbA mod: inactive; HNF4A DNA FP: inactive; TPT1 inh: inactive
